From article PMC12394810 (RSC Advances, 2025)
Entries after “also recorded” stand apart in the source; their conditions may differ.

Experiments:
[1] = test system: SKBR-3 (human breast cancer cell line); experiment: MTT cytotoxicity assay, SKBR-3; assay type: cell-based; conditions: SK-BR-3, 48 h, read-out: IC50 SKBR-3
Summary of the method: (§1)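 ATCC cells grown in DMEM with 10% FBS, 2 mM L-glutamine and 100 μg/mL penicillin–streptomycin at 37 °C, 5% CO2. Medium refreshed, 10 μL of 12 mM MTT stock added, then 4 h in the dark at 37 °C. Formazan dissolved in DMSO and read at 570 nm against media-only blanks. Three independent experiments; IC50 by linear regression.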

[2] = test system: DU145 (human prostate cell line); experiment: MTT cytotoxicity assay, DU145; assay type: cell-based; conditions: DU-145, 48 h, read-out: IC50 DU145
Summary of the method: as §1

[3] = test system: HepG2 (Human hematoma cell line); experiment: MTT cytotoxicity assay, HEPG2; assay type: cell-based; conditions: HepG2, 48 h, read-out: IC50 HEPG2
Summary of the method: as §1

[4] = test system: HEK-293 (human embryonic kidney cell line); experiment: MTT cytotoxicity assay, HEK-293; assay type: cell-based; conditions: HEK293, 48 h, read-out: IC50 HEK-293
[5] = test system: Candida albicans MTCC 227; experiment: Agar well diffusion, antifungal; assay type: cell-based
Summary of the method: (§2)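 Fungal strains kept like the bacteria (Mueller–Hinton media) but at 30 °C. Agar well diffusion per CLSI (2012): inoculum spread over the agar, 6–8 mm wells punched, and 20–100 μL test compound added per well. Plates incubated at 30 °C and zone of inhibition diameter read in mm.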

[6] = test system: Candida tropicalis MTCC 230; experiment: Agar well diffusion, antifungal; assay type: cell-based; conditions: 1 mg/mL, 18 hrs
Summary of the method: as §2

[7] = test system: Swiss albino mice; experiment: In vivo acute oral toxicity of compound 5n; conditions: for ALKP / Albumin / Bilirubin / Body weight / Cholesterol / Creatinine / Haemoglobin / RBC / SGOT / SGPT / Serum protein / Triglycerides / WBC: n = 6
Summary of the method: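 30 Swiss albino mice (15 male, 15 female; 22–25 g), 7-day acclimatization, 22 ± 5 °C, 12 h light/dark, standard feed and water ad libitum. Five groups of 3 male + 3 female. Single oral dose of test compound at 5, 50, 300 or 1000 mg kg−1, suspended in gum acacia and 0.7% CMC; controls received vehicle. Clinical observation, body weight, haematology, serum biochemistry, organ weights; mean ± SE, n = 6, compared with control.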

[8] = test system: erythrocytes (heparinized human blood); experiment: Erythrocyte osmotic fragility; assay type: cell-based; conditions: 1 μL of 10 mg mL^−1 stock, 37 °C, 30 min
[9] = single acute oral dose 5, 50, 300, 1000 mg kg^−1
[10] = single oral dose 5 mg kg^−1, mean ± SE
[11] = single oral dose 50 mg kg^−1, mean ± SE
[12] = single oral dose 300 mg kg^−1, mean ± SE
[13] = single oral dose 1000 mg kg^−1, mean ± SE

O=C(/C=C/C=C/c1ccccc1)c1ccccc1OCc1ccccc1Br [Compound 5h, (2E,4E)-1-(2-((2-Bromobenzyl)oxy)phenyl)-5-phenylpenta-2,4-dien-1-one]
IC50 [1]: 244 ± 4.7 µM | IC50 [2]: 28.6 ± 2.2 µM | IC50 [3]: 45 ± 3.3 µM | IC50 [4]: 23.4 ± 4.7 µM

N#Cc1ccccc1COc1ccccc1C(=O)/C=C/C=C/c1ccccc1 [Compound 5i, 2-((2-((2E,4E)-5-Phenylpenta-2,4-dienoyl)phenoxy)methyl) benzonitrile]
IC50 [1]: 75.3 ± 2.1 µM | IC50 [2]: 68.4 ± 2.8 µM | IC50 [3]: 42 ± 2.1 µM | IC50 [4]: 48.2 ± 5 µM

Cc1ccc(COc2ccccc2C(=O)/C=C/C=C/c2ccccc2)cc1 [Compound 5j, (2E,4E)-1-(2-((4-Methylbenzyl)oxy)phenyl)-5-phenylpenta-2,4-dien-1-one]
IC50 [1]: 7.87 ± 2.1 µM | IC50 [2]: 21.3 ± 5.6 µM | IC50 [3]: 25.7 ± 1.5 µM | IC50 [4]: 23.6 ± 1.4 µM

O=C(/C=C/C=C/c1ccccc1)c1ccccc1OCc1ccccc1 [Compound 5k, (2E,4E)-1-(2-(Benzyloxy)phenyl)-5-phenylpenta-2,4-dien-1-one]
IC50 [1]: 80.3 ± 8.7 µM | IC50 [2]: 55.6 ± 3.7 µM | IC50 [3]: 46.6 ± 1.4 µM | IC50 [4]: 109.4 ± 0.7 µM

CCCCCCOc1ccccc1C(=O)/C=C/C=C/c1ccccc1 [Compound 5l, (2E,4E)-1-(2-(Hexyloxy)phenyl)-5-phenylpenta-2,4-dien-1-one]
Zone of inhibition Candida albicans ([5]; 1 mg/mL, 18 hrs): showed activity | zone of inhibition at 1000 µg/mL ([5]; Candida albicans, MTCC227, 18 h, read-out: Zone of inhibition Candida albicans): 8 mm | IC50 [1]: 23.5 ± 4.1 µM | Zone of inhibition Candida tropicalis [6]: showed activity | IC50 [2]: 29 ± 2.1 µM | IC50 [3]: 46.7 ± 2.2 µM | IC50 [4]: 98 ± 10.1 µM

CCCCCOc1ccccc1C(=O)/C=C/C=C/c1ccccc1 [Compound 5m, (2E,4E)-1-(2-(Pentyloxy)phenyl)-5-phenylpenta-2,4-dien-1-one]
IC50 [1]: 125 ± 6 µM | IC50 [2]: 126.8 ± 0.2 µM | IC50 [3]: 33.2 ± 0.7 µM | IC50 [4]: 104 ± 7.3 µM

O=C(/C=C/C=C/c1ccccc1)c1ccccc1OCCBr [Compound 5n, (2E,4E)-1-(2-(2-Bromoethoxy)phenyl)-5-phenylpenta-2,4-dien-1-one]
IC50 [1]: 7.69 ± 2.8 µM | Dose well tolerated / safe as a single acute oral dose ([7]; oral): up to 1000 mg kg^−1 | Gross pathology, absolute and relative organ weights [7, 9]: no significant abnormalities in absolute or relative organ weights | Morbidity, mortality, abnormal clinical signs [7, 9]: no morbidity, mortality, or abnormal clinical signs; also recorded: no morbidity, mortality | ALKP [7, 10]: 170.67 ± 13.43 U L^−1 | Albumin [7, 10]: 2.55 ± 0.19 g/dL | Bilirubin [7, 10]: 0.50 ± 0.00 mg/dL | Body weight [7, 10]: 31.33 ± 1.54 g | Cholesterol [7, 10]: 113.94 ± 4.49 mg/dL | Creatinine [7, 10]: 0.92 ± 0.08 mg/dL | Haemoglobin [7, 10]: 12.74 ± 0.51 g/dL | RBC [7, 10]: 8.20 ± 0.60 million per mm^3 | SGOT [7, 10]: 20.84 ± 0.88 U L^−1 | SGPT [7, 10]: 16.76 ± 0.67 U L^−1 | Serum protein [7, 10]: 5.85 ± 0.13 mg/mL | Triglycerides [7, 10]: 111.43 ± 4.39 mg/dL | WBC [7, 10]: 9.48 ± 0.68 1000*/mm^3 | ALKP [7, 11]: 164.25 ± 13.54 U L^−1 | Albumin [7, 11]: 2.58 ± 0.07 g/dL | Bilirubin [7, 11]: 0.51 ± 0.00 mg/dL | Body weight [7, 11]: 28.33 ± 0.72 g | Cholesterol [7, 11]: 110.16 ± 3.57 mg/dL | Creatinine [7, 11]: 0.86 ± 0.06 mg/dL | Haemoglobin [7, 11]: 12.68 ± 0.67 g/dL | RBC [7, 11]: 7.77 ± 0.66 million per mm^3 | SGOT [7, 11]: 20.60 ± 1.71 U L^−1 | SGPT [7, 11]: 18.63 ± 0.59 U L^−1 | Serum protein [7, 11]: 5.76 ± 0.16 mg/mL | Triglycerides [7, 11]: 111.02 ± 5.61 mg/dL | WBC [7, 11]: 9.54 ± 0.79 1000*/mm^3 | ALKP [7, 12]: 173.23 ± 14.47 U L^−1 | Albumin [7, 12]: 2.55 ± 0.19 g/dL | Bilirubin [7, 12]: 0.49 ± 0.02 mg/dL | Body weight [7, 12]: 31.82 ± 0.96 g | Cholesterol [7, 12]: 111.51 ± 3.48 mg/dL | Creatinine [7, 12]: 0.90 ± 0.13 mg/dL | Haemoglobin [7, 12]: 12.68 ± 0.71 g/dL | RBC [7, 12]: 7.34 ± 0.38 million per mm^3 | SGOT [7, 12]: 19.39 ± 1.51 U L^−1 | SGPT [7, 12]: 18.03 ± 0.64 U L^−1 | Serum protein [7, 12]: 5.86 ± 0.18 mg/mL | Triglycerides [7, 12]: 110.41 ± 3.90 mg/dL | WBC [7, 12]: 10.13 ± 0.50 1000*/mm^3 | ALKP [7, 13]: 170.75 ± 6.26 U L^−1 | Albumin [7, 13]: 2.70 ± 0.09 g/dL | Bilirubin [7, 13]: 0.47 ± 0.04 mg/dL | Body weight [7, 13]: 27.92 ± 1.30 g | Cholesterol [7, 13]: 107.82 ± 3.48 mg/dL | Creatinine [7, 13]: 0.97 ± 0.09 mg/dL | Haemoglobin [7, 13]: 12.42 ± 0.55 g/dL | RBC [7, 13]: 7.54 ± 0.62 million per mm^3 | SGOT [7, 13]: 19.73 ± 1.43 U L^−1 | SGPT [7, 13]: 17.55 ± 1.23 U L^−1 | Serum protein [7, 13]: 5.93 ± 0.13 mg/mL | Triglycerides [7, 13]: 108.74 ± 2.77 mg/dL | IC50 [2]: 8.72 ± 1.8 µM | MEF50 (Mean Erythrocyte Fragility; concentration of PBS at which 50% of erythrocytes undergo hemolysis) [8]: 0.457 | IC50 [3]: 9.38 ± 1.6 µM | IC50 [4]: 18.5 ± 1.1 µM

COc1cccc2c1C(=O)c1c(O)c3c(c(O)c1C2=O)C[C@@](O)(C(=O)CO)C[C@@H]3O[C@H]1C[C@H](N)[C@H](O)[C@H](C)O1 [Doxorubicin, reference compound]
IC50 [1]: 0.7 ± 0.56 µM | IC50 [2]: 0.45 ± 0.52 µM | IC50 [3]: 2.5 ± 1.42 µM

O=c1c(O)c(-c2ccc(O)c(O)c2)oc2cc(O)cc(O)c12 [Quercetin, reference compound]
MEF50 (Mean Erythrocyte Fragility; concentration of PBS at which 50% of erythrocytes undergo hemolysis) [8]: 0.431
